Experimental data gathered from unrelated publications.

| test | test system | setting | measurement | value | Structure (SMILES) |
| --- | --- | --- | --- | --- | --- |
| metabolic stability | mouse, liver microsomes |  | scaled CLint | 120 mL/min/kg | CC(C)n1ncc2c(C(=O)NCC(C)(C)N(C)C)cc(C3CC3)nc21 |
| metabolic stability | mouse, liver microsomes | 1 µM, pH 7.4 | microsomal CLint | 0.59 µL/min/mg | O=c1c2ccc(OCc3cccc(C(F)(F)F)c3)cc2[nH]c2ccc(Cl)c(F)c12 |
|  | rat, plasma | intravenous, 2 mg/kg | Vd | 1 L/kg | CNS(=O)(=O)c1ccc(Nc2ncc(C(F)(F)F)c([C@H]3CC[C@@](C)(O)CC3)n2)c(C)c1 |
| metabolic stability | mouse, liver microsomes | 1 µM, pH 7.4 | microsomal CLint | 49 µL/min/mg | O=c1c2c([nH]c3ccc(F)c(Oc4ccc(OC(F)(F)F)cc4)c13)CCCC2 |
|  | rat, plasma | intravenous, 2 mg/kg | Vd | 18 L/kg | Cc1cc(S(=O)(=O)NC2CC(N3CCN(CC4CCN(c5ccc6c(c5F)n(C)c(=O)n6C5CCC(=O)NC5=O)CC4)CC3)C2)ccc1Nc1ncc(C(F)(F)F)c(N2CCCC(C)(O)C2)n1 (centres unmarked) |
| metabolic stability | mouse, liver microsomes |  | microsomal CLint | < 7 µL/min/mg | O=C1NC(CF)(CF)C(=O)N1c1ccc(F)c(C(F)(F)F)c1 |
| metabolic stability | mouse, liver microsomes | 1 µM, pH 7.4 | microsomal CLint | 51.9 µL/min/mg | CCCN(CCC)CCOc1ccc2c(=O)c3c([nH]c2c1)CCCC3 |
|  | rat, plasma | intravenous, 2 mg/kg | Vd | 9 L/kg | Cc1cc(S(=O)(=O)NC2CC(N3CCN(CC4CCN(c5ccc(NC6CCC(=O)NC6=O)cc5C)CC4)CC3)C2)ccc1Nc1ncc(C(F)(F)F)c(N2CCC[C@](C)(O)C2)n1 (some centres unmarked) |
| metabolic stability | mouse, liver microsomes | 1 µM, pH 7.4 | microsomal CLint | 6.76 µL/min/mg | O=c1c2ccc(OCc3ccc(C(F)(F)F)cc3)cc2[nH]c2cc(Cl)cc(F)c12 |
| metabolic stability | mouse, liver microsomes |  | microsomal CLint | 7 µL/min/mg | CC1(C)NC(=O)N(c2ccc(F)c(F)c2)C1=O |
| metabolic stability | mouse, liver microsomes |  | scaled CLint | 75.6 mL/min/kg | CC(C)n1ncc2c(C(=O)NC(C)(C)CN)cc(C3CC3)nc21 |
|  | rat, plasma | intravenous, 2 mg/kg | Vd | 3 L/kg | CNS(=O)(=O)c1ccc(Nc2ncc(C(F)(F)F)c(N3CCC(C)(O)CC3)n2)c(C)c1 |
| metabolic stability | mouse, liver microsomes |  | scaled CLint | 78.2 mL/min/kg | CC(C)n1ncc2c(C(=O)NCC3(F)CNC3)cc(C3CC3)nc21 |
|  | male Sprague-Dawley rat, plasma | oral, 5 mg/kg, single dose | Vd/F | 20 L/kg | C[C@H]1Oc2cc(cnc2N)-c2c(nn(C)c2C#N)CN(C)C(=O)c2ccc(F)cc21 |
